In ChEMBL document CHEMBL4043093, “2-Oxo-3, 4-dihydropyrimido[4, 5-d]pyrimidinyl derivatives as new irreversible pan fibroblast growth factor receptor (FGFR) inhibitors” (Eur J Med Chem, 2017) one finds IC50 and Activity data, which are given here for one molecule.

The subject of assay [1] is SW780. Nature of the assay: Antiproliferative activity against human FGFR3-amplified SW780 cells after 5 days by SRB assay. Conditions: SW780, 120 h. (In general: The SRB assay estimates cell density from bound dye.)
Assay [2] concerns the target Megakaryocyte-associated tyrosine-protein kinase (Homo sapiens) (UniProt P42679). Nature of the assay: Inhibition of wild-type human full length CTK (M43 to P508 residues) expressed in HEK293 cells assessed as residual activity at 1000 nM after 30 mins by Kinomescan method relative to control. The class given is cell-based. The essentials:
(§1)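 Single-concentration screen at 1 µM across a 456-kinase KINOMEscan panel. The read-out is Percent Control for each kinase.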

In assay [3] the target is Serine/threonine-protein kinase Nek6 (Homo sapiens) (UniProt Q9HC98). Nature of the assay: Inhibition of wild-type human full length NEK6 (M8 to T313 residues) expressed in Escherichia coli BL21 assessed as residual activity at 1000 nM after 30 mins by Kinomescan method relative to control. The essentials:
as §1

In assay [4] the target is Calcium/calmodulin-dependent protein kinase type II subunit delta (Homo sapiens) (UniProt Q13557). Briefly: Inhibition of wild-type human partial length CAMK2D (M1 to E329 residues) expressed in Escherichia coli BL21 assessed as residual activity at 1000 nM after 30 mins by Kinomescan method relative to control.
The target in assay [5] is Serine/threonine-protein kinase haspin (Homo sapiens) (UniProt Q8TF76). Briefly: Inhibition of wild-type human partial length HASPIN (I452 to K798 residues) expressed in HEK293 cells assessed as residual activity at 1000 nM after 30 mins by Kinomescan method relative to control. In kind it is cell-based.
Assay [6] has as its target Calcium/calmodulin-dependent protein kinase type 1B (Homo sapiens) (UniProt Q6P2M8). Briefly: Inhibition of wild-type human partial length CAMK1B (W9 to A311 residues) expressed in HEK293 cells assessed as residual activity at 1000 nM after 30 mins by Kinomescan method relative to control. The class given is cell-based.
In assay [7] the target is Tyrosine-protein kinase CSK (Homo sapiens) (UniProt P41240). Nature of the assay: Inhibition of wild-type human full length CSK (M1 to L450 residues) expressed in Escherichia coli BL21 assessed as residual activity at 1000 nM after 30 mins by Kinomescan method relative to control. In short, it runs like this:
(§2)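 Single-point screen at a fixed 1 µM, run within a 456-kinase DiscoveRx KINOMEscan panel. Each kinase's read-out is Percent Control, i.e. signal relative to a control without compound. Hits were scored by a Percent Control < 35 cut-off, and an S(35) selectivity score was calculated across the non-mutant kinases.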

Assay [8] has as its target LIM domain kinase 1 (Homo sapiens) (UniProt P53667). Briefly: Inhibition of wild-type human full length LIMK1 (M1 to D647 residues) expressed in Escherichia coli BL21 assessed as residual activity at 1000 nM after 30 mins by Kinomescan method relative to control. In short, it runs like this:
as §1

Assay [9] addresses Dual specificity mitogen-activated protein kinase kinase 2 (Homo sapiens) (UniProt P36507). Nature of the assay: Inhibition of wild-type human full length MEK2 (M1 to V400 residues) expressed in HEK293 cells assessed as residual activity at 1000 nM after 30 mins by Kinomescan method relative to control. In kind it is cell-based. In short, it runs like this: as §1
Assay [10] addresses Cyclin-dependent kinase 15 (Homo sapiens) (UniProt Q96Q40). Nature of the assay: Inhibition of wild-type human full length PFTAIRE2 (M1 to W384 residues) expressed in Escherichia coli BL21 assessed as residual activity at 1000 nM after 30 mins by Kinomescan method relative to control. In short, it runs like this: as §1
For assay [11], the target named is Death-associated protein kinase 2 (Homo sapiens) (UniProt Q9UIK4). Briefly: Inhibition of wild-type human full length DAPK2 (M1 to S370 residues) expressed in Escherichia coli BL21 assessed as residual activity at 1000 nM after 30 mins by Kinomescan method relative to control. In short, it runs like this:
as §1

Assay [12] addresses Cyclin-dependent kinase-like 2 (Homo sapiens) (UniProt Q92772). Nature of the assay: Inhibition of wild-type human partial length CDKL2 (M1 to D327 residues) expressed in Escherichia coli BL21 assessed as residual activity at 1000 nM after 30 mins by Kinomescan method relative to control.
The target in assay [13] is Calcium/calmodulin-dependent protein kinase type II subunit alpha (Homo sapiens) (UniProt Q9UQM7). Briefly: Inhibition of wild-type human partial length CAMK2A (M1 to K328 residues) expressed in Escherichia coli BL21 assessed as residual activity at 1000 nM after 30 mins by Kinomescan method relative to control.
Assay [14] concerns the target Homeodomain-interacting protein kinase 4 (Homo sapiens) (UniProt Q8NE63). Briefly: Inhibition of wild-type human partial length HIPK4 (M1 to V384 residues) expressed in Escherichia coli BL21 assessed as residual activity at 1000 nM after 30 mins by Kinomescan method relative to control.
Assay [15] has as its target Ribosomal protein S6 kinase alpha-1 (Homo sapiens) (UniProt Q15418). Nature of the assay: Inhibition of wild-type human partial length C-terminal RSK1 kinase domain 2 (P360 to L681 residues) expressed in Escherichia coli BL21 assessed as residual activity at 1000 nM after 30 mins by Kinomescan method relative to control.
The target in assay [16] is Glycogen synthase kinase-3 alpha (Homo sapiens) (UniProt P49840). Nature of the assay: Inhibition of wild-type human full length GSK3A (M1 to S483 residues) expressed in Escherichia coli BL21 assessed as residual activity at 1000 nM after 30 mins by Kinomescan method relative to control. The essentials:
as §1

Assay [17] addresses Serine/threonine-protein kinase N1 (Homo sapiens) (UniProt Q16512). Nature of the assay: Inhibition of wild-type human partial length PKN1 (E598 to C948 residues) expressed in Escherichia coli BL21 assessed as residual activity at 1000 nM after 30 mins by Kinomescan method relative to control.
In assay [18] the target is Tyrosine-protein kinase Lck (Homo sapiens) (UniProt P06239). Briefly: Inhibition of wild-type human partial length LCK (R207 to P509 residues) expressed in Escherichia coli BL21 assessed as residual activity at 1000 nM after 30 mins by Kinomescan method relative to control.
Assay [19] addresses Ribosomal protein S6 kinase beta-1 (Homo sapiens) (UniProt P23443). Briefly: Inhibition of wild-type human partial length S6K1 (M1 to S421 residues) expressed in HEK293 cells assessed as residual activity at 1000 nM after 30 mins by Kinomescan method relative to control. In kind it is cell-based.
Assay [20] has as its target Protein-tyrosine kinase 6 (Homo sapiens) (UniProt Q13882). Nature of the assay: Inhibition of wild-type human partial length BRK (L166 to T451 residues) expressed in Escherichia coli BL21 assessed as residual activity at 1000 nM after 30 mins by Kinomescan method relative to control.
In assay [21] the target is Cyclin-dependent kinase 5 (Homo sapiens) (UniProt Q00535). Briefly: Inhibition of wild-type human full length CDK5 (M1 to P292 residues) expressed in Escherichia coli BL21 assessed as residual activity at 1000 nM after 30 mins by Kinomescan method relative to control. In short, it runs like this: as §2
For assay [22], the target named is Phosphorylase b kinase gamma catalytic chain, skeletal muscle/heart isoform (Homo sapiens) (UniProt Q16816). Nature of the assay: Inhibition of wild-type human full length PHKG1 (M1 to Y387 residues) expressed in Escherichia coli BL21 assessed as residual activity at 1000 nM after 30 mins by Kinomescan method relative to control. The essentials:
as §1

Sequence of Cyclin-dependent kinase 15 (Homo sapiens) (Q96Q40 whole entry, the tested form may be a part): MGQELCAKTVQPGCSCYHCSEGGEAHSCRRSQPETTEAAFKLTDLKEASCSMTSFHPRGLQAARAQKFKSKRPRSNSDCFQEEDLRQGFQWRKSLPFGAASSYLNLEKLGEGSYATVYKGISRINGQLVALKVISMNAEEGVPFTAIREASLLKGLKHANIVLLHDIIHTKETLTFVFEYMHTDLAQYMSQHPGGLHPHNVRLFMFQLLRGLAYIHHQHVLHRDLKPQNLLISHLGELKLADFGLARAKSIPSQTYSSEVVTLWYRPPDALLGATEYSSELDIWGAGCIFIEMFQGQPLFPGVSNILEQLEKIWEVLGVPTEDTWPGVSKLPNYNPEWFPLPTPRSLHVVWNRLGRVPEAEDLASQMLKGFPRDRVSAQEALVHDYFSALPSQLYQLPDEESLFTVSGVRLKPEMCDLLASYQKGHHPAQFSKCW
Sequence of Ribosomal protein S6 kinase beta-1 (Homo sapiens) (P23443 whole entry, looked up, the tested form may be a part): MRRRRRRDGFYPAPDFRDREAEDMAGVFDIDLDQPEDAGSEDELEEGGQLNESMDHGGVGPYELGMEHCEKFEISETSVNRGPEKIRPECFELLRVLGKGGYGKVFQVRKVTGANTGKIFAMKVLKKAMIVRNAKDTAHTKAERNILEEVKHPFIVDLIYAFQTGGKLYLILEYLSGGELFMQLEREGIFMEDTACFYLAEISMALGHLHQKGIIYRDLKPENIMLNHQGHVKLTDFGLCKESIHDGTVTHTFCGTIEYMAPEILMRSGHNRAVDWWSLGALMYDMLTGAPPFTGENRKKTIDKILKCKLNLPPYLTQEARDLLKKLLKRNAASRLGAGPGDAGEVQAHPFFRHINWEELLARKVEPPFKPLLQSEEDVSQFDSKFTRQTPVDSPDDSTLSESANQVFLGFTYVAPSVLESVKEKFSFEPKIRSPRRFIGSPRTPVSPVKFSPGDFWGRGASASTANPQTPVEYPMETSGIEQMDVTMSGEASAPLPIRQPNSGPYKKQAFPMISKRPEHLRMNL
Sequence of Protein-tyrosine kinase 6 (Homo sapiens) (Q13882 whole entry, looked up, the tested form may be a part): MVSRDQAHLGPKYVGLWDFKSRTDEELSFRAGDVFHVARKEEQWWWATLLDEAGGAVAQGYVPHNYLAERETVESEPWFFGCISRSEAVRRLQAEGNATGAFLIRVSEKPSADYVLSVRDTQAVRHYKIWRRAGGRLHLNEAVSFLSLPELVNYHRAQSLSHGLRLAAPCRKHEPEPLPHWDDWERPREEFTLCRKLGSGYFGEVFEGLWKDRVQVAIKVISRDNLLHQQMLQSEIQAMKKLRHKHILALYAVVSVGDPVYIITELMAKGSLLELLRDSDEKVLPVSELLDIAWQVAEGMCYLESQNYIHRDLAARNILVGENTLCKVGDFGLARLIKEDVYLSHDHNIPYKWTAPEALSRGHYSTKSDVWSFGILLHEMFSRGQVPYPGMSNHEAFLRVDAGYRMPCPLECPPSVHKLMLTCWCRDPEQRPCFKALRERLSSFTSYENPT
Sequence of Death-associated protein kinase 2 (Homo sapiens) (Q9UIK4 whole entry, looked up, the tested form may be a part): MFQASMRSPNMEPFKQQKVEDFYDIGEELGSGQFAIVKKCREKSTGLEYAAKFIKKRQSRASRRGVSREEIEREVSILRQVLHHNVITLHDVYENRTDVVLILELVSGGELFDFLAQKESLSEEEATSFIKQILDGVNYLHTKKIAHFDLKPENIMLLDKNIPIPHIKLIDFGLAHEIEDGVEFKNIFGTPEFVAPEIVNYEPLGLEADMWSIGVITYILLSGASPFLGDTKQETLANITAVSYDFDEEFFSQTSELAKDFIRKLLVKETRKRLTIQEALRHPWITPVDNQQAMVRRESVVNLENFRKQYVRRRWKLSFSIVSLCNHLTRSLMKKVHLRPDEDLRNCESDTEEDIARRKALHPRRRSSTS
Sequence of Glycogen synthase kinase-3 alpha (Homo sapiens) (P49840 2-483 limits assumed): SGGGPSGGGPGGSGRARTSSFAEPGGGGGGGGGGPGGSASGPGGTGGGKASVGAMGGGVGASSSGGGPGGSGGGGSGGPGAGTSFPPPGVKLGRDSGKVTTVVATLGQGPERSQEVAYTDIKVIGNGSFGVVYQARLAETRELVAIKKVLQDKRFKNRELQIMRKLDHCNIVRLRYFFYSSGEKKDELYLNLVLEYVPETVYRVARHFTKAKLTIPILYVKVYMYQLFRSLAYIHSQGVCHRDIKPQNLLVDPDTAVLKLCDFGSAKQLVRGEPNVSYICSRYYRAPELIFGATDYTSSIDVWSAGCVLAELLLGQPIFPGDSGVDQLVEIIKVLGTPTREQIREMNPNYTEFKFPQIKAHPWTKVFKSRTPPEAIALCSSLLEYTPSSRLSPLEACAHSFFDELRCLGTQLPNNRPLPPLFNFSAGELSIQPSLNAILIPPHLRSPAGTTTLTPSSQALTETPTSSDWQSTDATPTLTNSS
Sequence of Ribosomal protein S6 kinase alpha-1 (Homo sapiens) (Q15418 whole entry, the tested form may be a part): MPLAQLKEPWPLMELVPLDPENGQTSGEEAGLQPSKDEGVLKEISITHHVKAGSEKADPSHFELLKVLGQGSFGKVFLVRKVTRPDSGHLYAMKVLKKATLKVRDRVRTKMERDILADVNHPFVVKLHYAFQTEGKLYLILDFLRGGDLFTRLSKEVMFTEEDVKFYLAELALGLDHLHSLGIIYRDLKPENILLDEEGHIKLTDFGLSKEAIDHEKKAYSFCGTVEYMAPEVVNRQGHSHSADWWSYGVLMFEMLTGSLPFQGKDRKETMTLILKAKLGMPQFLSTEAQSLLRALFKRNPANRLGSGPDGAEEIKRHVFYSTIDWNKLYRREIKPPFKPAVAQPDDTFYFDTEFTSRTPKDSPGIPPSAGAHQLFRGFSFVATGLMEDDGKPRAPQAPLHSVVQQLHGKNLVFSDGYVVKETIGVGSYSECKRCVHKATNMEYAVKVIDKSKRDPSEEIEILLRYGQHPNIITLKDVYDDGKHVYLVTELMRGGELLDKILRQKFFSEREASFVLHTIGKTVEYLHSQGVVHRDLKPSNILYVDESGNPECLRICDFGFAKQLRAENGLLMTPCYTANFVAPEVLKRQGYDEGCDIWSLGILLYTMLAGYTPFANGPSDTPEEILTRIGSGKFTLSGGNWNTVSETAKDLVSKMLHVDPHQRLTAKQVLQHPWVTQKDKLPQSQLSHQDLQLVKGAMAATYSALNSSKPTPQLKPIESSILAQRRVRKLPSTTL
Sequence of Serine/threonine-protein kinase haspin (Homo sapiens) (Q8TF76 whole entry, the tested form may be a part): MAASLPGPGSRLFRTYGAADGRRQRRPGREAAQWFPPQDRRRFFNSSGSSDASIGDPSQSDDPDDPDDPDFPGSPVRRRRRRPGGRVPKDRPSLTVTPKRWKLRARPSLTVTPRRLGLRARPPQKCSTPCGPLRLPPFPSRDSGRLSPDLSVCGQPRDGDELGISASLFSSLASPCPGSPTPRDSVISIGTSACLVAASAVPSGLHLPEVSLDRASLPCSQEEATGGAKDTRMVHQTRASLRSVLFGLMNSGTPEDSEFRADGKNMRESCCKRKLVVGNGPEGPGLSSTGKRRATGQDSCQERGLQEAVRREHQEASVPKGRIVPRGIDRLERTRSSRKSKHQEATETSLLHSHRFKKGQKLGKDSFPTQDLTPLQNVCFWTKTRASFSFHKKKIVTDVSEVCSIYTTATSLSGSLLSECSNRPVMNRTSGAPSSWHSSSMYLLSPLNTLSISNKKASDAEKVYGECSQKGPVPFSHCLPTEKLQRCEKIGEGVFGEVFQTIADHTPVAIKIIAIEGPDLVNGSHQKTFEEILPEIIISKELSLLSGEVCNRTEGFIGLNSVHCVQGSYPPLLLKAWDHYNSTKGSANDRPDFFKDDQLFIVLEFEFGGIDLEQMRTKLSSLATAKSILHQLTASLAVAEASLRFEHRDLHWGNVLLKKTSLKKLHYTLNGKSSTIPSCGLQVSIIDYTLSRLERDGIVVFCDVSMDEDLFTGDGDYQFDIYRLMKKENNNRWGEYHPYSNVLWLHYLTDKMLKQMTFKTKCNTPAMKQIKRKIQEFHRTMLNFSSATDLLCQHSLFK
Sequence of LIM domain kinase 1 (Homo sapiens) (P53667 whole entry, looked up, the tested form may be a part): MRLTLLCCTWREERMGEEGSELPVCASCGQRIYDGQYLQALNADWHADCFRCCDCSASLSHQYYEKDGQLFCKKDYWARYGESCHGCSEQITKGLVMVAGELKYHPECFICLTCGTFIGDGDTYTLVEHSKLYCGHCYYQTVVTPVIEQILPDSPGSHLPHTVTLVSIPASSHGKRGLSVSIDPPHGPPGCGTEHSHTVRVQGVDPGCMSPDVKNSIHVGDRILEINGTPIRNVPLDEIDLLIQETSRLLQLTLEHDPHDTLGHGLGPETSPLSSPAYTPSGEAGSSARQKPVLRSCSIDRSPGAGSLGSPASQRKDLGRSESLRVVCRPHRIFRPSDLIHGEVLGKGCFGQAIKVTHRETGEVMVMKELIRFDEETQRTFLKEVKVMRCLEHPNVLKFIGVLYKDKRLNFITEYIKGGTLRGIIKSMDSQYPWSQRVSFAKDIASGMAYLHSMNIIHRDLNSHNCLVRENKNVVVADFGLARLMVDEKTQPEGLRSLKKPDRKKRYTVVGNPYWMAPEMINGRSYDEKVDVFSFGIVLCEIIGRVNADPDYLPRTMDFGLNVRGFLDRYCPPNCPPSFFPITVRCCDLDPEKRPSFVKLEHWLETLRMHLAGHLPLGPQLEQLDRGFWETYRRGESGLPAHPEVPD
Sequence of Megakaryocyte-associated tyrosine-protein kinase (Homo sapiens) (P42679 whole entry, the tested form may be a part): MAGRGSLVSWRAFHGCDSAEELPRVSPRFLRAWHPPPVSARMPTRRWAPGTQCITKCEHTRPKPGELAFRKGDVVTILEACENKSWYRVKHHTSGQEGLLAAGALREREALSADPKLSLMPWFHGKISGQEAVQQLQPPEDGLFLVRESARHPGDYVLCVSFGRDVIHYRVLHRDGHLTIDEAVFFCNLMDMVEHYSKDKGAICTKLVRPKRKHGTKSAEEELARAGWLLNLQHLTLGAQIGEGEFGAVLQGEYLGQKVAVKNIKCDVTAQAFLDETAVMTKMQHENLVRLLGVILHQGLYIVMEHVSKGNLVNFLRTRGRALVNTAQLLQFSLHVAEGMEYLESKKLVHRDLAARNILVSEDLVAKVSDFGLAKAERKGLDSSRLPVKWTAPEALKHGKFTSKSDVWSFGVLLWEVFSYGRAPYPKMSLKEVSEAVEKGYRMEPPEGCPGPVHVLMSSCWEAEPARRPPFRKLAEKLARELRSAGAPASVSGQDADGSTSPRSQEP

What is called IC50 is the point on the concentration scale where inhibition reaches its midpoint. A lower IC50 goes with higher potency. Turning to `COc1cc(OC)c(Cl)c(N2Cc3cnc(Nc4ccc(F)cc4)nc3N(C3CCN(C(=O)/C=C/CN(C)C)CC3)C2=O)c1Cl`, it took 16.1 nM to reach half-maximal inhibition in assay [1] (IC50). The Activity in assay [2] came out at 100%; in assay [3] it was 100%; in assay [4] it was 100%; in assay [5] it was 61%; in [6] it was 100%; in assay [7], 100%. The Activity in assay [8] was 100%; in assay [9] it was 89%; in assay [10], 100%; in assay [11], 100%; in assay [12], 96%; in assay [13], 100%. Also, the Activity in assay [14] came out at 99%; in [15], 94%; in assay [16], 100%; in [17], 92%; in [18] it was 1.5%; in assay [19], 92%. Besides, the Activity is 100% in [20], 100% in [21] and 92% in assay [22].
